# Reference: ChEMBL document CHEMBL1649115, “Enhanced susceptibility to antifungal oligopeptides in yeast strains overexpressing ABC multidrug efflux pumps” (Antimicrob Agents Chemother, 2008)
# Non-standard residues stand in square brackets, D forms with d. Residues, ends and D or L forms follow the SMILES beside them. Phe(3-F) = N[C@@H](Cc1cccc(F)c1)C(=O)O
# How the values were obtained:
# [1] = system: Candida albicans; experiment: Antifungal activity against fluconazole sensitive Candida albicans isolate B3 in RPMI-1640 buffered medium after 24 hrs by microdilution method; format: functional; settings: Candida albicans, isolate B3, 24 h; read-out: MIC
# Procedure, shortened: (§1)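 C. albicans cells were grown in 2% glucose, 1% yeast extract, 1% Bacto peptone medium before testing. […] CARE-2 fingerprinting confirmed that each pair is a single strain.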
# [2] = system: Saccharomyces cerevisiae; experiment: Drug uptake in Saccharomyces cerevisiae ADMDR1 expressing Candida albicans MDR1 efflux pump at 200 uM pretreated for 10 mins measured after 60 mins by fluorescamine staining; format: ADME, organism-based; settings: in vivo, 1 h
# [3] = system: Saccharomyces cerevisiae; experiment: Antifungal activity against Saccharomyces cerevisiae ADCDR2 expressing Candida albicans CDR2 efflux pump in YNPG medium containing 1 mg/ml […] after 24 hrs by microdilution method; format: functional; settings: ADCDR2, 24 h
# [4] = system: Saccharomyces cerevisiae; experiment: Antifungal activity against Saccharomyces cerevisiae ADCDR1 expressing Candida albicans CDR1 efflux pump in YNPG medium containing 1 mg/ml […] after 24 hrs by microdilution method; format: functional; settings: ADCDR1, 24 h
# [5] = system: Candida albicans; experiment: Antifungal activity against fluconazole sensitive Candida albicans isolate Gu4 in RPMI-1640 buffered medium after 24 hrs by microdilution method; format: functional; settings: Candida albicans, isolate Gu4, 24 h; read-out: MIC; procedure, shortened: as §1
# [6] = system: Saccharomyces cerevisiae; experiment: Drug uptake in Saccharomyces cerevisiae ADCDR1 expressing Candida albicans CDR1 efflux pump at 200 uM pretreated for 10 mins measured after 60 mins by fluorescamine staining; format: ADME, organism-based; settings: in vivo, 1 h
# [7] = system: Saccharomyces cerevisiae; experiment: Antifungal activity against wild type Saccharomyces cerevisiae ATCC 9763 in YNPG medium containing 1 mg/ml […] after 24 hrs by microdilution method; format: functional; settings: ATCC 9763, 24 h
# [8] = system: Candida albicans; experiment: Antifungal activity against fluconazole resistant Candida albicans isolate Gu5 overexpressing CDR1 and CDR2 in RPMI-1640 buffered medium after 24 hrs by microdilution method; format: functional; settings: isolate Gu5, 24 h
# Procedure, shortened: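 C. albicans cells were grown in 2% glucose, 1% yeast extract, 1% Bacto peptone medium before testing. CARE-2 fingerprinting confirmed that each pair is a single strain.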
# [9] = system: Saccharomyces cerevisiae; experiment: Drug uptake in Saccharomyces cerevisiae ADCDR2 expressing Candida albicans CDR2 efflux pump at 200 uM pretreated for 10 mins measured after 60 mins by fluorescamine staining; format: ADME, organism-based; settings: in vivo, 1 h
# [10] = system: Saccharomyces cerevisiae; experiment: Antifungal activity against Saccharomyces cerevisiae AD12345678 in YNPG medium containing 1 mg/ml […] after 24 hrs by microdilution method; format: functional; settings: AD12345678, 24 h
# [11] = system: Saccharomyces cerevisiae; experiment: Drug uptake in Saccharomyces cerevisiae AD12345678 at 200 uM pretreated for 10 mins measured after 60 mins by fluorescamine staining; format: ADME, organism-based; settings: in vivo, 1 h
# [12] = system: Saccharomyces cerevisiae; experiment: Antifungal activity against Saccharomyces cerevisiae ADMDR1 expressing Candida albicans MDR1 efflux pump in YNPG medium containing 1 mg/ml […] after 24 hrs by microdilution method; format: functional; settings: ADMDR1, 24 h
# [13] = system: Candida albicans; experiment: Antifungal activity against fluconazole resistant Candida albicans isolate B4 overexpressing MDR1 in RPMI-1640 buffered medium after 24 hrs by microdilution method; format: functional; settings: Candida albicans, isolate B4, 24 h; read-out: MIC; procedure, shortened: as §1
# [14] = system: Candida albicans; experiment: Antifungal activity against wild type Candida albicans 10261 in RPMI-1640 buffered medium after 24 hrs by microdilution method; format: functional; settings: Candida albicans, 10261, 24 h; read-out: MIC; procedure, shortened: as §1
# [15] = system: Saccharomyces cerevisiae; experiment: Drug uptake in Saccharomyces cerevisiae ADCDR1 at 200 uM pretreated for 10 mins measured after 60 mins by fluorescamine staining in presence of fluconazole; format: ADME, organism-based; settings: in vivo, 1 h
# [16] = system: Saccharomyces cerevisiae; experiment: Drug uptake in Saccharomyces cerevisiae AD12345678 at 200 uM pretreated for 10 mins measured after 60 mins by fluorescamine staining in presence of fluconazole; format: ADME, organism-based; settings: in vivo, 1 h
# [17] = system: Saccharomyces cerevisiae; experiment: Drug uptake in Saccharomyces cerevisiae ADCDR2 at 200 uM pretreated for 10 mins measured after 60 mins by fluorescamine staining in presence of fluconazole; format: ADME, organism-based; settings: in vivo, 1 h
# [18] = system: Saccharomyces cerevisiae; experiment: Drug uptake in Saccharomyces cerevisiae ADMDR1 at 50 uM pretreated for 10 mins measured after 60 mins by fluorescamine staining in presence of fluconazole; settings: in vivo, 1 h
# [19] = system: Saccharomyces cerevisiae; experiment: Antifungal activity against Saccharomyces cerevisiae ADCDR2 expressing Candida albicans CDR2 efflux pump in YNBG medium containing 1 mg/ml […] after 24 hrs by microdilution method; format: functional; settings: ADCDR2, 24 h
# [20] = system: Saccharomyces cerevisiae; experiment: Drug extrusion in Saccharomyces cerevisiae ADCDR2 expressing Candida albicans CDR2 efflux pump reenergized with glucose at pH 6.0 assessed as fluorescamine-compound conjugate level after 30 mins; format: ADME, organism-based; settings: in vivo, pH 6, 0.5 h
# Procedure, shortened: (§2)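 Cells de-energized with 2-deoxy-D-glucose were loaded (200 µM, 60 min, pH 4.0), washed, and resuspended at OD660 1.0 in 50 mM phosphate pH 6.0 at 30°C. After 5-min preincubation, 10 mM glucose was added. Supernatants were sampled every 5 min and assayed with fluorescamine. Unloaded, identically treated cells gave the background control.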
# [21] = system: Saccharomyces cerevisiae; experiment: Antifungal activity against Saccharomyces cerevisiae ADCDR1 expressing Candida albicans CDR1 efflux pump in YNBG medium containing 1 mg/ml […] after 24 hrs by microdilution method; format: functional; settings: ADCDR1, 24 h
# [22] = system: Saccharomyces cerevisiae; experiment: Antifungal activity against Saccharomyces cerevisiae AD12345678 in YNBG medium containing 1 mg/ml […] after 24 hrs by microdilution method; format: functional; settings: AD12345678, 24 h
# [23] = system: Saccharomyces cerevisiae; experiment: Drug extrusion in Saccharomyces cerevisiae ADCDR1 expressing Candida albicans CDR1 efflux pump reenergized with glucose at pH 6.0 assessed as fluorescamine-compound conjugate level after 30 mins; format: ADME, organism-based; settings: in vivo, pH 6, 0.5 h; procedure, shortened: as §2
# [24] = system: Saccharomyces cerevisiae; experiment: Antifungal activity against wild type Saccharomyces cerevisiae ATCC 9763 in YNBG medium containing 1 mg/ml […] after 24 hrs by microdilution method; format: functional; settings: ATCC 9763, 24 h
# [25] = system: Saccharomyces cerevisiae; experiment: Antifungal activity against Saccharomyces cerevisiae ADMDR1 expressing Candida albicans MDR1 efflux pump in YNBG medium containing 1 mg/ml […] after 24 hrs by microdilution method; format: functional; settings: ADMDR1, 24 h
# [26] = system: Candida albicans; experiment: Prodrug stability in wild type Candida albicans 10261 assessed as compound cleavage rate measured per mg of protein; format: ADME, organism-based; settings: in vivo
# [27] = system: Candida albicans; experiment: Prodrug stability in fluconazole sensitive Candida albicans isolate Gu4 assessed as compound cleavage rate measured per mg of protein; format: ADME, organism-based; settings: in vivo
# Procedure, shortened: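 Oligopeptides were incubated with cell extracts of the yeast cells, and their hydrolytic enzymes cleaved them. The amino acids released were quantified by the Cd-ninhydrin method.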
# [28] = system: Saccharomyces cerevisiae; experiment: Antifungal activity against Saccharomyces cerevisiae AD12345678 in YNPG-proline medium after 24 hrs by microdilution method; format: functional; settings: AD12345678, 24 h
# [29] = system: Saccharomyces cerevisiae; experiment: Antifungal activity against Saccharomyces cerevisiae ADCDR2 expressing Candida albicans CDR2 efflux pump in YNPG-proline medium after 24 hrs by microdilution method; format: functional; settings: ADCDR2, 24 h
# [30] = system: Saccharomyces cerevisiae; experiment: Antifungal activity against Saccharomyces cerevisiae ADMDR1 expressing Candida albicans MDR1 efflux pump in YNPG-proline medium after 24 hrs by microdilution method; format: functional; settings: ADMDR1, 24 h
# [31] = system: Candida albicans; experiment: Prodrug stability in fluconazole sensitive Candida albicans isolate B3 assessed as compound cleavage rate measured per mg of protein; format: ADME, organism-based; settings: in vivo
# [32] = system: Saccharomyces cerevisiae; experiment: Antifungal activity against Saccharomyces cerevisiae ADCDR1 expressing Candida albicans CDR1 efflux pump in YNPG-proline medium after 24 hrs by microdilution method; format: functional; settings: ADCDR1, 24 h
# [33] = system: Saccharomyces cerevisiae; experiment: Antifungal activity against wild type Saccharomyces cerevisiae ATCC 9763 in YNPG-proline medium after 24 hrs by microdilution method; format: functional; settings: ATCC 9763, 24 h
# [34] = system: Saccharomyces cerevisiae; experiment: Prodrug stability in Saccharomyces cerevisiae AD12345678 assessed as compound cleavage rate measured per mg of protein; format: ADME, organism-based; settings: in vivo
# [35] = system: Saccharomyces cerevisiae; experiment: Prodrug stability in Saccharomyces cerevisiae ADCDR2 expressing Candida albicans CDR2 efflux pump assessed as compound cleavage rate measured per mg of protein; format: ADME, organism-based; settings: in vivo
# [36] = system: Saccharomyces cerevisiae; experiment: Prodrug stability in wild type Saccharomyces cerevisiae ATCC 9763 assessed as compound cleavage rate measured per mg of protein; format: ADME, organism-based; settings: in vivo
# [37] = system: Saccharomyces cerevisiae; experiment: Prodrug stability in Saccharomyces cerevisiae ADCDR1 expressing Candida albicans CDR1 efflux pump assessed as compound cleavage rate measured per mg of protein; format: ADME, organism-based; settings: in vivo
# [38] = system: Saccharomyces cerevisiae; experiment: Prodrug stability in Saccharomyces cerevisiae ADMDR1 expressing Candida albicans MDR1 efflux pump assessed as compound cleavage rate measured per mg of protein; format: ADME, organism-based; settings: in vivo
Compound,MIC [1] [µg/mL],Drug uptake [2] [nmol/min/mg],MIC [3] [µg/mL],MIC [4] [µg/mL],MIC [5] [µg/mL],Drug uptake [6] [nmol/min/mg],MIC [7] [µg/mL],MIC [8] [µg/mL],Drug uptake [9] [nmol/min/mg],MIC [10] [µg/mL],Drug uptake [11] [nmol/min/mg],MIC [12] [µg/mL],MIC [13] [µg/mL],MIC [14] [µg/mL],Drug uptake [15] [nmol/min/mg],Drug uptake [16] [nmol/min/mg],Drug uptake [17] [nmol/min/mg],Drug uptake [18] [nmol/min/mg],Stability [26] [nmol/min],Stability [27] [nmol/min],other results
NC(Cc1cccc(F)c1)C(=O)O (stereo not given) [M-FLUOROPHENYLALANINE],128,1.63,16,16,128,2.57,32,128,1.86,32,1.78,32,128,256,,,,,,,
C[C@H](N)C(=O)N[C@@H](C)C(=O)O (H-Ala-Ala-OH),,2.59,,,,4.46,,,4.08,,2.58,,,,4.2,2.55,3.94,2.61,,,
[N-]=[N+]=CC(=O)OC[C@H](N)C(=O)O [AZASERINE],32,1.7,1,1,16,2.15,2,16,1.92,2,1.75,2,32,16,,,,,,,
N[C@H]1CCC[C@H]1C(=O)O,2,1.67,256,256,1,2.11,64,4,1.85,128,1.63,256,8,1,,,,,,,MIC [19]: 16 µg/mL; Activity [20]: 5 µM; MIC [21]: 16 µg/mL; MIC [22]: 8 µg/mL; Activity [23]: 5 µM; MIC [24]: 4 µg/mL; MIC [25]: 16 µg/mL
C[C@@H]([C@H](N)C(=O)N[C@H](C(=O)O)[C@H]1O[C@@H](n2ccc(=O)[nH]c2=O)[C@H](O)[C@@H]1O)[C@H](O)c1ccc(O)cn1 [NIKKOMYCIN],8,0.32,,,16,1.08,,4,0.97,,0.33,,8,32,0.98,0.32,0.88,0.34,0.3,0.3,MIC [28]: 128 µg/mL; MIC [29]: 16 µg/mL; MIC [30]: 128 µg/mL; Stability [31]: 0.3 nmol/min; MIC [32]: 16 µg/mL; MIC [33]: 128 µg/mL
CC(C)C[C@H](N)C(=O)N[C@@H](Cc1cccc(F)c1)C(=O)O (H-Leu-[Phe(3-F)]-OH),64,0.84,,,128,1.95,,8,2.37,,0.79,,64,64,1.82,0.79,2.23,0.87,20,20,Stability [34]: 14 nmol/min; MIC [28]: 256 µg/mL; Stability [35]: 14 nmol/min; MIC [29]: 4 µg/mL; MIC [30]: 256 µg/mL; Stability [31]: 20 nmol/min; Stability [36]: 14 nmol/min; Stability [37]: 14 nmol/min; MIC [32]: 8 µg/mL; Stability [38]: 14 nmol/min; MIC [33]: 256 µg/mL
CC(C)C[C@H](NC(=O)[C@@H](N)COCCN)C(=O)NCC(=O)O,,0.87,,,,1.42,,,1.31,,0.69,,,,1.32,0.7,1.26,0.85,20,20,Stability [34]: 14 nmol/min; Stability [35]: 14 nmol/min; Stability [31]: 20 nmol/min; Stability [36]: 14 nmol/min; Stability [37]: 14 nmol/min; Stability [38]: 14 nmol/min
